The test system of series [1] is Echinochloa crus-galli. The series is described as follows: Stimulation of Echinochloa crus-galli radicle growth at 1 ug/ml incubated in dark at 27 degC measured after 48 hrs relative to control. It counts as functional. An outline of the steps: (§1)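 Petri-dish seed assay at 1 µg/ml, with sample in MeOH-H2O (1:1) air-dried before seeding. Held in the dark at 27° and scored at 24 h (Amaranthus) or 48 h (E. crus-galli). Radicle growth expressed relative to untreated controls.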

The test system of series [2] is Amaranthus hypochondriacus. The series is described as follows: Stimulation of Amaranthus hypochondriacus radicle growth at 1 ug/ml incubated in dark at 27 degC measured after 24 hrs relative to control. It counts as functional. In short, it runs like this:
as §1

Series [3] deals with Amaranthus hypochondriacus. The series is described as follows: Phytogrowth-inhibitory activity against Amaranthus hypochondriacus assessed as inhibition of radicle growth at 100 ug/ml incubated in dark at 27 degC measured after 24 hrs. It counts as functional. Conditions: read-out: GI. In short, it runs like this: (§2)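 Samples in MeOH-H2O (1:1) were added to Petri dishes and air-dried, giving a final 100 µg/ml. Solvent-only dishes served as negative controls and 2,4-D as positive control. Dishes were kept dark at 27°. Radicle length was read at 24 h for A. leucocarpus and 48 h for E. crus-galli. Results are % of untreated control, 4 replicates × 20 seedlings, with ANOVA/Duncan.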

For series [4], the system named is Echinochloa crus-galli. The series is described as follows: Phytogrowth-inhibitory activity against Echinochloa crus-galli assessed as inhibition of radicle growth at 100 ug/ml incubated in dark at 27 degC measured after 48 hrs. Format: functional. The following applies: read-out: GI. An outline of the steps:
as §2

The test system of series [5] is Echinochloa crus-galli. Briefly: Phytogrowth-inhibitory activity against Echinochloa crus-galli assessed as inhibition of seed germination incubated in dark at 27 degC measured after 48 hrs. Format: functional, organism-based. An outline of the steps: (§3)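 Seeds in Petri dishes with test sample applied in MeOH-H2O (1:1), solvent air-dried before use. Kept in the dark at 27°: 24 h for Amaranthus, 48 h for E. crus-galli. Germination percentage and radicle length scored. Controls: 2,4-D positive, solvent-only negative. Germination IC50 from linear regression; radicle-growth IC50 from probit analysis.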

For series [6], the system named is Amaranthus hypochondriacus. Briefly: Phytogrowth-inhibitory activity against Amaranthus hypochondriacus assessed as inhibition of seed germination incubated in dark at 27 degC measured after 24 hrs. It counts as functional, organism-based. An outline of the steps:
as §3

Series [7] concerns Echinochloa crus-galli. The series is described as follows: Phytogrowth-inhibitory activity against Echinochloa crus-galli assessed as inhibition of radicle growth incubated in dark at 27 degC measured after 48 hrs. Format: functional, organism-based. In short, it runs like this: as §3
Series [8] concerns Amaranthus hypochondriacus. The series is described as follows: Phytogrowth-inhibitory activity against Amaranthus hypochondriacus assessed as inhibition of radicle growth incubated in dark at 27 degC measured after 24 hrs. Format: functional, organism-based. In short, it runs like this:
as §3

Series [9] has as its system Staphylococcus aureus. The series is described as follows: Antibacterial activity against Staphylococcus aureus ATCC 25923 by agar diffusion technique. Format: functional. For orientation: A growth-free zone around the sample is the usual read-out of agar diffusion tests.
A short description of series [10]: Toxicity in brine shrimp assessed as lethality. It counts as organism-based. Conditions: artemia, in vivo.
Series [11] concerns A-431. The series is described as follows: Cytotoxicity against human A431 cells. Format: functional. Conditions: read-out: ED50 (the source's name). In short, it runs like this:
(§4)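 Cell lines obtained from ATCC and tested in vitro following an earlier cytotoxicity protocol. The value is reported as ED50.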

Series [12] in a line: Cytotoxicity against human BC1 cells. Format: functional. The following applies: read-out: ED50 (the source's name). An outline of the steps: (§5)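 Cell lines established from primary human tumors at a university surgical oncology division and tested in vitro following an earlier cytotoxicity protocol. The value is reported as ED50.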
Series [13] deals with Col2. The series is described as follows: Cytotoxicity against human Col2 cells. It counts as functional. The following applies: read-out: ED50 (the source's name). In short, it runs like this:
as §5

In series [14] the test system is HT-1080. Briefly: Cytotoxicity against human HT1080 cells. Conditions: read-out: ED50 (the source's name). Format: functional. An outline of the steps: as §4
The test system of series [15] is KB. The series is described as follows: Cytotoxicity against human KB cells. It counts as functional. The following applies: read-out: ED50 (the source's name). In short, it runs like this: as §4
Series [16] can be described thus: Cytotoxicity against drug-resistant human KBV1 cells. Format: functional. The following applies: KB-V1, read-out: ED50 (the source's name).
The test system of series [17] is LNCaP. The series is described as follows: Cytotoxicity against human LNCAP cells. It counts as functional. The following applies: read-out: ED50 (the source's name). In short, it runs like this: as §4
Series [18] has as its system Lu1. The series is described as follows: Cytotoxicity against human Lu1 cells. It counts as functional. Conditions: read-out: ED50 (the source's name). In short, it runs like this: as §5
In series [19] the test system is SK-MEL-2. Briefly: Cytotoxicity against human SK-MEL-2 cells. Format: functional. Conditions: read-out: ED50 (the source's name). An outline of the steps: as §5
The subject of series [20] is ZR-75-1. The series is described as follows: Cytotoxicity against human ZR-75-1 cells. Format: functional. The following applies: read-out: ED50 (the source's name). In short, it runs like this:
as §4

Series [21] deals with P388. Briefly: Cytotoxicity against mouse P388 cells. It counts as functional. Conditions: read-out: ED50 (the source's name). An outline of the steps: as §4
A short description of series [22]: (§6) Displacement of [3H]PDBu from protein kinase C in calf brain homogenate by scintillation counting. It counts as tissue-based, Bos taurus. An outline of the steps:
(§7)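 Incubation mix contained 50 mM Tris/HCl (pH 7.4), 1 mM CaCl2, 39.2 nM [3H]PDBu, 50 µg/ml calf brain homogenate as the protein kinase C source, and compound in DMSO. Tubes ran 1 h at ambient temperature, then were filtered onto glass fiber and counted. Nonspecific binding was taken as the part not displaced by 100-fold excess unlabelled PDBu. Curve used five-fold dilutions from 200 to 0.32 µg/ml, 4 replicates.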

The species named for series [23] is Bos taurus. The description is as §6. It counts as tissue-based. An outline of the steps: as §7

Converted amounts (≈) assume the structure as drawn.

`O=C(O)COc1ccc(Cl)cc1Cl` [2,4-DICHLOROPHENOXYACETIC ACID]: the Activity in series [1] and in series [2] was 4% each time.

Take `CCCCC[C@H]1CCCCCCCCCC(=O)O[C@H]2[C@H](O)[C@@H](CO)O[C@@H](O[C@H]3[C@H](O1)O[C@H](C)[C@H](O)[C@@H]3O)[C@@H]2O[C@@H]1O[C@@H](C)[C@H](OC(=O)[C@@H](C)CC)[C@@H](O[C@@H]2O[C@@H](C)[C@H](O)[C@@H](O)[C@H]2O)[C@H]1OC(=O)[C@@H](C)CC` [TRICOLORIN A]: the inhibition of growth at 100 µg/mL in series [3] was 68.3%; in series [4], 78.8%. Moreover, the IC50 in series [5] came to 36.9 µg/mL (≈ 36.1 µM); in series [6], 152 µg/mL (≈ 149 µM); in series [7], 12.6 µg/mL (≈ 12.3 µM); in series [8] it was 37 µg/mL (≈ 36.2 µM); in series [22], 44.1 µg/mL (≈ 43.1 µM). The Activity result in series [7] was “Dose-dependent effect”; in series [8], “Dose-dependent effect”; in series [1] it was 4%; in series [2], 4%; in series [23], “Dose-dependent effect”. The same molecule displayed an MIC in series [9] of 1.8 µg/mL (≈ 1.76 µM). In series [10], the median lethal concentration (LC50) is 18.2 µg/mL (≈ 17.8 µM). Also, the EC50 in series [11] is 10.3 µg/mL (≈ 10.1 µM); in series [12], 2.2 µg/mL (≈ 2.15 µM); in series [13], 8.9 µg/mL (≈ 8.7 µM); in series [14], 6.3 µg/mL (≈ 6.16 µM); in [15], more than 20 µg/mL; in series [16] it was more than 20 µg/mL. Moreover, the EC50 in series [17] came out at 5.8 µg/mL (≈ 5.67 µM); in [18], 5.5 µg/mL (≈ 5.38 µM); in [19], 7.6 µg/mL (≈ 7.43 µM); in [20], 8.1 µg/mL (≈ 7.92 µM); in [21], 2.2 µg/mL (≈ 2.15 µM).

In general, IC50 refers to the point on the concentration scale where inhibition reaches its midpoint. What is called MIC is the lowest concentration that inhibits growth of the organism. Higher therefore signals a need for much substance. As usually defined, the LC50 is the concentration lethal to half of the exposed cells or organisms.

The values are drawn from ChEMBL document CHEMBL1147355, “Tricolorin A, major phytogrowth inhibitor from Ipomoea tricolor” (J Nat Prod, 1993).
